# Columns and labels:
# DC3F/AD [1] = experiment: In vitro activity in DC-3F/AD cell line Ratio of IC50(actinomycin D alone) / IC50(actinomycin D + modulator) at a concentration of 10 uM
# DC3F/AD [2] = experiment: In vitro activity in DC-3F/AD cell line(Ratio of IC50(actinomycin D alone) / IC50(actinomycin D + modulator) at a concentration of 5 uM
# DC3F/AD [3] = experiment: Increase in adriamycin uptake in modulator-treated cells relative to untreated cells at a concentration of 10 uM; assay type: functional, Cricetulus griseus
# How it was run: (§1)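 DC-3F/AD or KB-A1 cells (5 × 10⁶/mL) were incubated at 37 °C for 5 h with 50 μM adriamycin plus modulator (2.5–10 μM range). ADR fluorescence of 10 000 cells was read by flow cytometry at 4 °C with 488 nm argon-laser excitation. The value is the increase in mean fluorescence of treated cells over untreated cells.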
# DC3F/AD [4] = experiment: Increase in adriamycin uptake in modulator-treated cells relative to untreated cells at a concentration of 5 uM; assay type: functional, Cricetulus griseus
# How it was run: as §1
# DC3F/AD [5] = experiment: Percent of cell viability remaining after incubating with a 10 uM concentration; assay type: functional, Cricetulus griseus
# How it was run: (§2)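 Cells were grown with modulator alone for 4 days under the same conditions as the chemosensitivity assay, and read by MTT. Viability = (absorbance with modulator/absorbance of control cells) × 100. "tox" marks viability below 25%.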
# DC3F/AD [6] = experiment: Percent of cell viability remaining after incubating the cells with the modulator alone a concentration of 5 uM; assay type: functional, Cricetulus griseus
# How it was run: as §2
# KB [7] = experiment: In vitro activity in KB-A1 cell line activity expressed as fold reversion (Ratio of IC50(adriamycin alone) / IC50(adriamycin + modulator) at a concentration of 5 uM; assay type: functional, Homo sapiens
# How it was run: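 Human epidermoid KB-A1 cells (Pgp-overexpressing) were grown in RPMI 1640 with 10% FCS and 10 mM HEPES (pH 7.4). They were exposed for 4 days to adriamycin (nine graded concentrations, in triplicate) with or without 5 μM modulator. IC50 was read by the MTT assay. Fold reversion = IC50(ADR alone)/IC50(ADR + modulator).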
# KB [8] = experiment: Increase in adriamycin uptake in modulator-treated cells relative to untreated KB-A1 cells at a concentration of 5 uM; assay type: functional, Homo sapiens
# How it was run: as §1
# KB [9] = experiment: Percent of cell viability remaining after incubating the cells with the modulator alone; assay type: functional, Homo sapiens; set-up: concentration or dose not given beside the values
# How it was run: as §2
Structure (SMILES),Fold reversion (DC3F/AD [1]),Fold reversion (DC3F/AD [2]),Increase (DC3F/AD [3]),Increase (DC3F/AD [4]),Viability (DC3F/AD [5]) [%],Viability (DC3F/AD [6]) [%],Fold reversion (KB [7]),Increase (KB [8]),Viability (KB [9]) [%]
C=CCNc1nc(NCCC)nc(N2CCC(NCCC(c3ccccc3)c3ccccc3)CC2)n1,<25,<25,27.2,17.9,,,,,
C=CCNc1nc(NCC=C)nc(N2CCC(SC(c3ccccc3)c3ccccc3)CC2)n1,1202,380,28.3,,76,90,,,
C=CCNc1nc(NCC=C)nc(N2CCN(C(c3ccc(Cl)cc3)c3ccc(Cl)cc3)CC2)n1.CS(=O)(=O)O,99,42,,,67,81,,,
C=CCNc1nc(NCC=C)nc(NCC(O)CN2CCC(NC3c4ccccc4CCc4ccccc43)CC2)n1 (stereo not given),,2,12.9,10.4,,77,<25,13,
C=CCNc1nc(NCC=C)nc(N2CCC(N(CC=C)C(c3ccc(F)cc3)c3ccc(F)cc3)CC2)n1,627,,33.9,22.1,49,,,,
C=CCNc1nc(NCC=C)nc(NCCN2CCC(NCC3c4ccccc4CCc4ccccc43)CC2)n1,<25,120,12.4,13.7,,41,<25,20.9,
C=CCNc1nc(NCC=C)nc(N2CCC(NCC3c4ccccc4CCc4cc(OC)ccc43)CC2)n1 (stereo not given),<25,1913,,30.8,,73,264,72.6,83
C=CCNc1nc(NCC=C)nc(N2CCN(NC(=O)C3c4ccccc4CCc4ccccc43)CC2)n1,2174,138,24.8,9.5,67,86,,,
C=CCNc1nc(NCC=C)nc(N2CCC(NCC(c3ccccc3)c3ccccc3)CC2)n1,1540,753,34.7,31.3,77,90,,,
C=CCNc1nc(NCC=C)nc(N2CCC(N(CC)C(c3ccc(F)cc3)c3ccc(F)cc3)CC2)n1,1838,1008,44.7,42.7,53,75,,,
C=CCNc1nc(NCC=C)nc(NC2CCN(C(c3ccc(F)cc3)c3ccc(F)cc3)CC2)n1,<25,1654,,,,38,22,,40
C=CCNc1nc(NCC=C)nc(NCCN2CCC(NC3c4ccccc4CCc4ccccc43)CC2)n1,<25,64,18.3,10.4,,38,<25,14.5,
C=CCNc1nc(NCC=C)nc(NN2CCN(C(c3ccc(F)cc3)c3ccc(F)cc3)CC2)n1,5344,1932,20.7,18.3,78,82,,,
C=CCNc1nc(NCC=C)nc(N2CCC(NCC(c3cc(OC)cc(OC)c3)c3ccccc3C)CC2)n1 (stereo not given),<25,1224,26.5,24.7,,80,111,41.4,91
C=CCNc1nc(NCC=C)nc(N2CCC(NCC(c3c(C)cccc3C)c3c(C)cccc3C)CC2)n1,374,93,35.5,28.9,84,100,,,
C=CCNc1nc(NCC=C)nc(N2CCC(NCC34CCC(c5ccccc53)c3ccccc34)CC2)n1,422,96,30.7,20.2,87,90,<25,22.2,
C=CCNc1nc(NCC=C)nc(N2CCC(NCCC(c3ccccc3)c3ccccc3)CC2)n1,<25,220,29.8,21.5,,50,,,

# Reference: ChEMBL document CHEMBL1126298, “New triazine derivatives as potent modulators of multidrug resistance” (1992)
